The results in this text go back to ChEMBL document CHEMBL3286111, “Tryptophan hydroxylase 1 (Tph-1)-targeted bone anabolic agents for osteoporosis” (J Med Chem, 2014).

Molecules are shown by their SMILES.

The nature of this series: Cytotoxicity against rat RBL2H3 cells by MTT assay. The class given is cell-based. Also noted: concentration or dose not given beside the values. Particulars: rbl-2h3. Put shortly:
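RBL2H3 cells (α-MEM) or PC12 cells (D-MEM), both with 10% FBS, treated at a single dose in 0.1% DMSO; 0.1% DMSO control; 37 °C, 5% CO2. MTT (5 mg/mL) added 4 h before the end, then SDS/DMF lysis buffer (pH 7.2) for 6 h; absorbance read at 570 nm. Cytotoxicity % calculated from background-corrected OD versus control.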
In general terms: Tetrazolium assays rely on reduction of a dye to a coloured formazan, in cell work by metabolically active cells.
The compound `CSCC[C@@H](NC(=O)[C@]12CC[C@@H](C)[C@H](C)[C@H]1C1=CC[C@@H]3[C@@]4(C)Cc5nc6ccccc6nc5C(C)(C)[C@@H]4CC[C@@]3(C)[C@]1(C)CC2)C(=O)O` yielded an Activity of 6.2%.

Take `C[C@H]1[C@H](C)CC[C@]2(C(=O)O)CC[C@]3(C)C(=CC[C@@H]4[C@@]5(C)C=C(C#N)C(=O)C(C)(C)[C@@H]5CC[C@]43C)[C@H]12`: the Activity turned out to be 4.3%.

The compound `CCOC(=O)CNC(=O)[C@]12CC[C@@H](C)[C@H](C)[C@H]1C1=CC[C@@H]3[C@@]4(C)CC[C@H](OC(C)=O)C(C)(C)[C@@H]4CC[C@@]3(C)[C@]1(C)CC2` registered an Activity of 1.6%.

`CCOC(=O)CNC(=O)[C@]12CC[C@@H](C)[C@H](C)[C@H]1C1=CC[C@@H]3[C@@]4(C)Cc5cnn(-c6ccccc6)c5C(C)(C)[C@@H]4CC[C@@]3(C)[C@]1(C)CC2` gave an Activity of 1.2%.

For the compound `COC(=O)C(CC(C)C)NC(=O)[C@]12CC[C@@H](C)[C@H](C)[C@H]1C1=CC[C@@H]3[C@@]4(C)Cc5c([nH]c6ccc(Cl)cc56)C(C)(C)[C@@H]4CC[C@@]3(C)[C@]1(C)CC2` (stereo partly specified), the Activity worked out at 15%.

For the compound `C[C@H]1[C@H](C)CC[C@]2(C(=O)O)CC[C@]3(C)C(=CC[C@@H]4[C@@]5(C)Cc6c([nH]c7ccc(Br)cc67)C(C)(C)[C@@H]5CC[C@]43C)[C@H]12`, the Activity amounted to 3.7%.

For `COC(=O)C(CC(C)C)NC(=O)[C@]12CC[C@@H](C)[C@H](C)[C@H]1C1=CC[C@@H]3[C@@]4(C)Cc5cn[nH]c5C(C)(C)[C@@H]4CC[C@@]3(C)[C@]1(C)CC2` (stereo partly specified), the Activity stood at 0.9%.

For `C[C@H]1[C@H](C)CC[C@]2(C(=O)NCCCN3CCOCC3)CC[C@]3(C)C(=CC[C@@H]4[C@@]5(C)Cc6nc7ccccc7nc6C(C)(C)[C@@H]5CC[C@]43C)[C@H]12`, the Activity was determined as 31.3%.

For `C[C@H]1[C@H](C)CC[C@]2(C(=O)NCCC3CCN(Cc4ccccc4)CC3)CC[C@]3(C)C(=CC[C@@H]4[C@@]5(C)Cc6nc7ccccc7nc6C(C)(C)[C@@H]5CC[C@]43C)[C@H]12`, the Activity worked out at 59.5%.

Consider `COC(=O)C(Cc1ccccc1)NC(=O)[C@]12CC[C@@H](C)[C@H](C)[C@H]1C1=CC[C@@H]3[C@@]4(C)Cc5cnn(-c6ccccc6)c5C(C)(C)[C@@H]4CC[C@@]3(C)[C@]1(C)CC2` (stereo partly specified), for which the Activity was determined as 0.9%.

For the compound `COC(=O)C(Cc1ccccc1)NC(=O)[C@]12CC[C@@H](C)[C@H](C)[C@H]1C1=CC[C@@H]3[C@@]4(C)Cc5cn[nH]c5C(C)(C)[C@@H]4CC[C@@]3(C)[C@]1(C)CC2` (stereo partly specified), the Activity is on record as 1.9%.

`COC(=O)C(CC(C)C)NC(=O)[C@]12CC[C@@H](C)[C@H](C)[C@H]1C1=CC[C@@H]3[C@@]4(C)Cc5nc6cc(Cl)c(Cl)cc6nc5C(C)(C)[C@@H]4CC[C@@]3(C)[C@]1(C)CC2` (stereo partly specified): the Activity is 0.7%.

For `COC(=O)C(Cc1ccccc1)NC(=O)[C@]12CC[C@@H](C)[C@H](C)[C@H]1C1=CC[C@@H]3[C@@]4(C)Cc5cnoc5C(C)(C)[C@@H]4CC[C@@]3(C)[C@]1(C)CC2` (stereo partly specified), the Activity is reported as 0.8%.

`COC(=O)C(CC(C)C)NC(=O)[C@]12CC[C@@H](C)[C@H](C)[C@H]1C1=CC[C@@H]3[C@@]4(C)Cc5nc6ccccc6nc5C(C)(C)[C@@H]4CC[C@@]3(C)[C@]1(C)CC2` (stereo partly specified) registered an Activity of 0.5%.

With `C[C@H]1[C@H](C)CC[C@]2(C(=O)NC3CCN(Cc4ccccc4)CC3)CC[C@]3(C)C(=CC[C@@H]4[C@@]5(C)Cc6nc7ccccc7nc6C(C)(C)[C@@H]5CC[C@]43C)[C@H]12`, the Activity stood at 51.1%.

For `CCOC(=O)CNC(=O)[C@]12CC[C@@H](C)[C@H](C)[C@H]1C1=CC[C@@H]3[C@@]4(C)Cc5nc6cc(Cl)c(Cl)cc6nc5C(C)(C)[C@@H]4CC[C@@]3(C)[C@]1(C)CC2`, the Activity was determined as 2%.

In turn, `CCOC(=O)CNC(=O)[C@]12CC[C@@H](C)[C@H](C)[C@H]1C1=CC[C@@H]3[C@@]4(C)Cc5cnn(-c6ccc(F)cc6)c5C(C)(C)[C@@H]4CC[C@@]3(C)[C@]1(C)CC2` returned an Activity of 15.8%.

The compound `C[C@H]1[C@H](C)CC[C@]2(C(=O)O)CC[C@]3(C)C(=CC[C@@H]4[C@@]5(C)Cc6cn[nH]c6C(C)(C)[C@@H]5CC[C@]43C)[C@H]12` yielded an Activity of 0.1%.

As for `COC(=O)C(Cc1ccccc1)NC(=O)[C@]12CC[C@@H](C)[C@H](C)[C@H]1C1=CC[C@@H]3[C@@]4(C)Cc5nc6cc(Cl)c(Cl)cc6nc5C(C)(C)[C@@H]4CC[C@@]3(C)[C@]1(C)CC2` (stereo partly specified), the Activity is 7.7%.

Regarding `COC(=O)C(Cc1ccccc1)NC(=O)[C@]12CC[C@@H](C)[C@H](C)[C@H]1C1=CC[C@@H]3[C@@]4(C)Cc5nc6ccccc6nc5C(C)(C)[C@@H]4CC[C@@]3(C)[C@]1(C)CC2` (stereo partly specified), the Activity turned out to be 12.4%.

Take `COC(=O)C(Cc1ccccc1)NC(=O)[C@]12CC[C@@H](C)[C@H](C)[C@H]1C1=CC[C@@H]3[C@@]4(C)C=C(C#N)C(=O)C(C)(C)[C@@H]4CC[C@@]3(C)[C@]1(C)CC2` (stereo partly specified): the Activity amounted to 5.4%.

Take `COC(=O)C(Cc1ccccc1)NC(=O)[C@]12CC[C@@H](C)[C@H](C)[C@H]1C1=CC[C@@H]3[C@@]4(C)CCC(=O)C(C)(C)[C@@H]4CC[C@@]3(C)[C@]1(C)CC2` (stereo partly specified): the Activity is recorded as 1.1%.

In the case of `COC(=O)C(Cc1ccccc1)NC(=O)[C@]12CC[C@@H](C)[C@H](C)[C@H]1C1=CC[C@@H]3[C@@]4(C)Cc5c([nH]c6ccc(Br)cc56)C(C)(C)[C@@H]4CC[C@@]3(C)[C@]1(C)CC2` (stereo partly specified), the Activity amounted to 16%.

As for `C[C@H]1[C@H](C)CC[C@]2(C(=O)O)CC[C@]3(C)C(=CC[C@@H]4[C@@]5(C)Cc6nc7ccccc7nc6C(C)(C)[C@@H]5CC[C@]43C)[C@H]12`, the Activity was found to be 3.5%.

`CCOC(=O)CNC(=O)[C@]12CC[C@@H](C)[C@H](C)[C@H]1C1=CC[C@@H]3[C@@]4(C)Cc5cnoc5C(C)(C)[C@@H]4CC[C@@]3(C)[C@]1(C)CC2` came in with an Activity of 11.1%.

`CCOC(=O)CNC(=O)[C@]12CC[C@@H](C)[C@H](C)[C@H]1C1=CC[C@@H]3[C@@]4(C)CCC(=O)C(C)(C)[C@@H]4CC[C@@]3(C)[C@]1(C)CC2`: the Activity came to 1.7%.

Compound `C[C@H]1[C@H](C)CC[C@]2(C(=O)O)CC[C@]3(C)C(=CC[C@@H]4[C@@]5(C)Cc6cncnc6C(C)(C)[C@@H]5CC[C@]43C)[C@H]12` showed an Activity of 4.3%.

Compound `C[C@H]1[C@H](C)CC[C@]2(C(=O)O)CC[C@]3(C)C(=CC[C@@H]4[C@@]5(C)Cc6nc7cc(Cl)c(Cl)cc7nc6C(C)(C)[C@@H]5CC[C@]43C)[C@H]12` gave an Activity of 2.2%.

As to `COC(=O)C(CC(C)C)NC(=O)[C@]12CC[C@@H](C)[C@H](C)[C@H]1C1=CC[C@@H]3[C@@]4(C)Cc5cnn(-c6ccc(F)cc6)c5C(C)(C)[C@@H]4CC[C@@]3(C)[C@]1(C)CC2` (stereo partly specified), the Activity was 1%.

On to `COC(=O)C(CC(C)C)NC(=O)[C@]12CC[C@@H](C)[C@H](C)[C@H]1C1=CC[C@@H]3[C@@]4(C)Cc5cncnc5C(C)(C)[C@@H]4CC[C@@]3(C)[C@]1(C)CC2` (stereo partly specified), for which the Activity amounted to 10.3%.

With `CCOC(=O)CNC(=O)[C@]12CC[C@@H](C)[C@H](C)[C@H]1C1=CC[C@@H]3[C@@]4(C)C=C(C#N)C(=O)C(C)(C)[C@@H]4CC[C@@]3(C)[C@]1(C)CC2`, the Activity came out at 50.1%.
